Test results reported in ChEMBL document CHEMBL4689842, “EUbOPEN Chemogenomics Library wave 1” (2021).

Test system: U2OS
Experiment: Multiplex assay against U2OS
Assay type: toxicity, cell-based
Details: human
Method in brief: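 Live cells were stained at seeding with Hoechst33342, BioTracker Green Microtubule Cytoskeleton Dye, MitoTracker Red and Annexin V Alexa Fluor 680, then imaged on a CQ1 microscope at 37°C and 5% CO2 after compound addition. CellPathfinder machine-learning gating split cells into Hoechst high-intensity objects or normal cells. Normal cells were split into healthy, pyknosed or fragmented nuclei, and pyknosed cells into mitotic or apoptotic. Tubulin, mitochondrial-mass and membrane-permeability phenotypes are per cents of healthy-nucleus cells.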

[1] = 12 h, 1 µM, compound concentration 1 uM, replicate 1
[2] = 12 h, 1 µM, compound concentration 1 uM, replicate 2
[3] = 12 h, 10 µM, compound concentration 10 uM, replicate 1
[4] = 12 h, 10 µM, compound concentration 10 uM, replicate 2
[5] = 24 h, 1 µM, compound concentration 1 uM, replicate 1
[6] = 24 h, 1 µM, compound concentration 1 uM, replicate 2
[7] = 24 h, 10 µM, compound concentration 10 uM, replicate 1
[8] = 24 h, 10 µM, compound concentration 10 uM, replicate 2
[9] = 48 h, 1 µM, compound concentration 1 uM, replicate 1
[10] = 48 h, 1 µM, compound concentration 1 uM, replicate 2
[11] = 48 h, 10 µM, compound concentration 10 uM, replicate 1
[12] = 48 h, 10 µM, compound concentration 10 uM, replicate 2

O=C1N/C(=N/c2ccccc2F)S/C1=C\c1ccc(C(=O)O)cc1
Population Apoptotic (%) [1]: 33%
Population Fragmented Nuclei (%) [1]: 8%
Population Healthy Nuclei (%) [1]: 85%
Population Hoechst High Intensity Objects (%) [1]: 9%
Population Membrane Permeable-Phenotype (%) [1]: 6%
Population Mitochondria Different-Phenotype (%) [1]: 10%
Population Mitotic Cells (%) [1]: 66%
Population Normal (%) [1]: 90%
Population Pyknosed Nuclei (%) [1]: 5%
Population Tubulin-Different-Phenotype (%) [1]: 7%
Total Cell Count [1]: 130
Population Apoptotic (%) [2]: 0%
Population Fragmented Nuclei (%) [2]: 3%
Population Healthy Nuclei (%) [2]: 92%
Population Hoechst High Intensity Objects (%) [2]: 8%
Population Mitochondria Different-Phenotype (%) [2]: 16%
Population Mitotic Cells (%) [2]: 100%
Population Normal (%) [2]: 91%
Population Pyknosed Nuclei (%) [2]: 3%
Population Tubulin-Different-Phenotype (%) [2]: 24%
Total Cell Count [2]: 66
Population Apoptotic (%) [3]: 25%
Population Fragmented Nuclei (%) [3]: 8%
Population Healthy Nuclei (%) [3]: 82%
Population Hoechst High Intensity Objects (%) [3]: 5%
Population Membrane Permeable-Phenotype (%) [3]: 6%
Population Mitochondria Different-Phenotype (%) [3]: 15%
Population Mitotic Cells (%) [3]: 75%
Population Normal (%) [3]: 94%
Population Pyknosed Nuclei (%) [3]: 8%
Population Tubulin-Different-Phenotype (%) [3]: 8%
Total Cell Count [3]: 175
Population Apoptotic (%) [4]: 44%
Population Fragmented Nuclei (%) [4]: 4%
Population Healthy Nuclei (%) [4]: 81%
Population Hoechst High Intensity Objects (%) [4]: 8%
Population Membrane Permeable-Phenotype (%) [4]: 1%
Population Mitochondria Different-Phenotype (%) [4]: 9%
Population Mitotic Cells (%) [4]: 55%
Population Normal (%) [4]: 91%
Population Pyknosed Nuclei (%) [4]: 14%
Population Tubulin-Different-Phenotype (%) [4]: 9%
Total Cell Count [4]: 59
Population Apoptotic (%) [5]: 33%
Population Fragmented Nuclei (%) [5]: 9%
Population Healthy Nuclei (%) [5]: 81%
Population Membrane Permeable-Phenotype (%) [5]: 4%
Population Mitochondria Different-Phenotype (%) [5]: 6%
Population Mitotic Cells (%) [5]: 66%
Population Pyknosed Nuclei (%) [5]: 8%
Population Tubulin-Different-Phenotype (%) [5]: 4%
Total Cell Count [5]: 131
Population Apoptotic (%) [6]: 0%
Population Fragmented Nuclei (%) [6]: 7%
Population Healthy Nuclei (%) [6]: 85%
Population Hoechst High Intensity Objects (%) [6]: 5%
Population Membrane Permeable-Phenotype (%) [6]: 5%
Population Mitochondria Different-Phenotype (%) [6]: 10%
Population Mitotic Cells (%) [6]: 100%
Population Normal (%) [6]: 94%
Population Pyknosed Nuclei (%) [6]: 7%
Population Tubulin-Different-Phenotype (%) [6]: 23%
Total Cell Count [6]: 69
Population Apoptotic (%) [7]: 20%
Population Fragmented Nuclei (%) [7]: 6%
Population Healthy Nuclei (%) [7]: 85%
Population Hoechst High Intensity Objects (%) [7]: 3%
Population Membrane Permeable-Phenotype (%) [7]: 4%
Population Mitochondria Different-Phenotype (%) [7]: 10%
Population Mitotic Cells (%) [7]: 80%
Population Normal (%) [7]: 96%
Population Pyknosed Nuclei (%) [7]: 8%
Population Tubulin-Different-Phenotype (%) [7]: 5%
Total Cell Count [7]: 234
Population Apoptotic (%) [8]: 60%
Population Fragmented Nuclei (%) [8]: 5%
Population Healthy Nuclei (%) [8]: 88%
Population Hoechst High Intensity Objects (%) [8]: 5%
Population Membrane Permeable-Phenotype (%) [8]: 2%
Population Mitochondria Different-Phenotype (%) [8]: 6%
Population Mitotic Cells (%) [8]: 40%
Population Normal (%) [8]: 94%
Population Pyknosed Nuclei (%) [8]: 5%
Population Tubulin-Different-Phenotype (%) [8]: 16%
Total Cell Count [8]: 73
Population Apoptotic (%) [9]: 27%
Population Healthy Nuclei (%) [9]: 86%
Population Hoechst High Intensity Objects (%) [9]: 1%
Population Membrane Permeable-Phenotype (%) [9]: 1%
Population Mitochondria Different-Phenotype (%) [9]: 14%
Population Mitotic Cells (%) [9]: 72%
Population Normal (%) [9]: 98%
Population Pyknosed Nuclei (%) [9]: 6%
Population Tubulin-Different-Phenotype (%) [9]: 6%
Total Cell Count [9]: 134
Population Apoptotic (%) [10]: 0%
Population Fragmented Nuclei (%) [10]: 6%
Population Healthy Nuclei (%) [10]: 92%
Population Hoechst High Intensity Objects (%) [10]: 5%
Population Membrane Permeable-Phenotype (%) [10]: 7%
Population Mitochondria Different-Phenotype (%) [10]: 16%
Population Mitotic Cells (%) [10]: 100%
Population Normal (%) [10]: 94%
Population Pyknosed Nuclei (%) [10]: 1%
Population Tubulin-Different-Phenotype (%) [10]: 23%
Total Cell Count [10]: 76
Population Apoptotic (%) [11]: 21%
Population Healthy Nuclei (%) [11]: 90%
Population Membrane Permeable-Phenotype (%) [11]: 2%
Population Mitochondria Different-Phenotype (%) [11]: 14%
Population Mitotic Cells (%) [11]: 78%
Population Pyknosed Nuclei (%) [11]: 5%
Population Tubulin-Different-Phenotype (%) [11]: 5%
Total Cell Count [11]: 338
Population Apoptotic (%) [12]: 22%
Population Fragmented Nuclei (%) [12]: 4%
Population Healthy Nuclei (%) [12]: 83%
Population Hoechst High Intensity Objects (%) [12]: 2%
Population Membrane Permeable-Phenotype (%) [12]: 6%
Population Mitochondria Different-Phenotype (%) [12]: 9%
Population Mitotic Cells (%) [12]: 77%
Population Normal (%) [12]: 97%
Population Pyknosed Nuclei (%) [12]: 12%
Population Tubulin-Different-Phenotype (%) [12]: 22%
Total Cell Count [12]: 105

O=C(Nc1ccc(Cl)cc1)Nc1cccc(-c2cccc(N3CCCC3)n2)c1
Population Apoptotic (%) [1]: 44%
Population Fragmented Nuclei (%) [1]: 11%
Population Healthy Nuclei (%) [1]: 79%
Population Hoechst High Intensity Objects (%) [1]: 10%
Population Membrane Permeable-Phenotype (%) [1]: 7%
Population Mitochondria Different-Phenotype (%) [1]: 7%
Population Mitotic Cells (%) [1]: 55%
Population Normal (%) [1]: 89%
Population Pyknosed Nuclei (%) [1]: 9%
Population Tubulin-Different-Phenotype (%) [1]: 7%
Total Cell Count [1]: 158
Population Apoptotic (%) [2]: 25%
Population Fragmented Nuclei (%) [2]: 17%
Population Healthy Nuclei (%) [2]: 76%
Population Hoechst High Intensity Objects (%) [2]: 7%
Population Membrane Permeable-Phenotype (%) [2]: 10%
Population Mitochondria Different-Phenotype (%) [2]: 8%
Population Mitotic Cells (%) [2]: 75%
Population Normal (%) [2]: 92%
Population Pyknosed Nuclei (%) [2]: 6%
Population Tubulin-Different-Phenotype (%) [2]: 12%
Total Cell Count [2]: 83
Population Apoptotic (%) [3]: 58%
Population Fragmented Nuclei (%) [3]: 10%
Population Healthy Nuclei (%) [3]: 65%
Population Hoechst High Intensity Objects (%) [3]: 10%
Population Membrane Permeable-Phenotype (%) [3]: 80%
Population Mitochondria Different-Phenotype (%) [3]: 12%
Population Mitotic Cells (%) [3]: 41%
Population Normal (%) [3]: 89%
Population Pyknosed Nuclei (%) [3]: 24%
Population Tubulin-Different-Phenotype (%) [3]: 82%
Total Cell Count [3]: 109
Population Apoptotic (%) [4]: 72%
Population Fragmented Nuclei (%) [4]: 3%
Population Healthy Nuclei (%) [4]: 78%
Population Hoechst High Intensity Objects (%) [4]: 7%
Population Membrane Permeable-Phenotype (%) [4]: 69%
Population Mitochondria Different-Phenotype (%) [4]: 7%
Population Mitotic Cells (%) [4]: 27%
Population Normal (%) [4]: 92%
Population Pyknosed Nuclei (%) [4]: 17%
Population Tubulin-Different-Phenotype (%) [4]: 74%
Total Cell Count [4]: 69
Population Apoptotic (%) [5]: 41%
Population Fragmented Nuclei (%) [5]: 6%
Population Healthy Nuclei (%) [5]: 83%
Population Membrane Permeable-Phenotype (%) [5]: 5%
Population Mitotic Cells (%) [5]: 58%
Population Pyknosed Nuclei (%) [5]: 9%
Population Tubulin-Different-Phenotype (%) [5]: 3%
Population Apoptotic (%) [6]: 20%
Population Fragmented Nuclei (%) [6]: 18%
Population Healthy Nuclei (%) [6]: 75%
Population Hoechst High Intensity Objects (%) [6]: 6%
Population Membrane Permeable-Phenotype (%) [6]: 7%
Population Mitochondria Different-Phenotype (%) [6]: 3%
Population Mitotic Cells (%) [6]: 80%
Population Normal (%) [6]: 93%
Population Pyknosed Nuclei (%) [6]: 6%
Population Tubulin-Different-Phenotype (%) [6]: 12%
Total Cell Count [6]: 94
Population Apoptotic (%) [7]: 83%
Population Fragmented Nuclei (%) [7]: 17%
Population Healthy Nuclei (%) [7]: 54%
Population Hoechst High Intensity Objects (%) [7]: 21%
Population Membrane Permeable-Phenotype (%) [7]: 53%
Population Mitochondria Different-Phenotype (%) [7]: 13%
Population Mitotic Cells (%) [7]: 16%
Population Normal (%) [7]: 78%
Population Pyknosed Nuclei (%) [7]: 28%
Population Tubulin-Different-Phenotype (%) [7]: 61%
Total Cell Count [7]: 131
Population Apoptotic (%) [8]: 72%
Population Fragmented Nuclei (%) [8]: 13%
Population Hoechst High Intensity Objects (%) [8]: 25%
Population Membrane Permeable-Phenotype (%) [8]: 46%
Population Mitochondria Different-Phenotype (%) [8]: 15%
Population Mitotic Cells (%) [8]: 27%
Population Normal (%) [8]: 74%
Population Pyknosed Nuclei (%) [8]: 31%
Population Tubulin-Different-Phenotype (%) [8]: 46%
Total Cell Count [8]: 81
Population Apoptotic (%) [9]: 30%
Population Fragmented Nuclei (%) [9]: 4%
Population Healthy Nuclei (%) [9]: 88%
Population Hoechst High Intensity Objects (%) [9]: 6%
Population Membrane Permeable-Phenotype (%) [9]: 1%
Population Mitochondria Different-Phenotype (%) [9]: 5%
Population Mitotic Cells (%) [9]: 69%
Population Normal (%) [9]: 93%
Population Pyknosed Nuclei (%) [9]: 6%
Population Tubulin-Different-Phenotype (%) [9]: 2%
Total Cell Count [9]: 245
Population Apoptotic (%) [10]: 50%
Population Fragmented Nuclei (%) [10]: 8%
Population Healthy Nuclei (%) [10]: 83%
Population Hoechst High Intensity Objects (%) [10]: 5%
Population Membrane Permeable-Phenotype (%) [10]: 4%
Population Mitochondria Different-Phenotype (%) [10]: 9%
Population Mitotic Cells (%) [10]: 50%
Population Normal (%) [10]: 94%
Population Pyknosed Nuclei (%) [10]: 7%
Population Tubulin-Different-Phenotype (%) [10]: 12%
Total Cell Count [10]: 110
Population Apoptotic (%) [11]: 91%
Population Fragmented Nuclei (%) [11]: 21%
Population Healthy Nuclei (%) [11]: 33%
Population Hoechst High Intensity Objects (%) [11]: 31%
Population Membrane Permeable-Phenotype (%) [11]: 31%
Population Mitochondria Different-Phenotype (%) [11]: 29%
Population Mitotic Cells (%) [11]: 8%
Population Normal (%) [11]: 68%
Population Pyknosed Nuclei (%) [11]: 44%
Population Tubulin-Different-Phenotype (%) [11]: 33%
Total Cell Count [11]: 221
Population Apoptotic (%) [12]: 87%
Population Fragmented Nuclei (%) [12]: 19%
Population Healthy Nuclei (%) [12]: 26%
Population Hoechst High Intensity Objects (%) [12]: 39%
Population Membrane Permeable-Phenotype (%) [12]: 40%
Population Mitochondria Different-Phenotype (%) [12]: 25%
Population Mitotic Cells (%) [12]: 12%
Population Normal (%) [12]: 60%
Population Pyknosed Nuclei (%) [12]: 53%
Population Tubulin-Different-Phenotype (%) [12]: 48%
Total Cell Count [12]: 108
